Experimental data published in ChEMBL document CHEMBL4699501, “Dihydrodibenzothiepine: Promising hydrophobic pharmacophore in the influenza cap-dependent endonuclease inhibitor” (Bioorg Med Chem Lett, 2020).
Activity calls are given as the source filed them. The rule behind the calls is not given here.

Legend:
Influenza A virus [1] = assay: Antiviral activity against Influenza A virus (A/WSN/1933(H1N1)) infected in […] MDBK cells assessed as cell protection incubated for 72 hrs; type: functional, organism-based
Summary of the method: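 Madin-Darby bovine kidney cells were infected with A/WSN/33 at 50 TCID50/well and incubated with compound at 37 °C in a CO2 incubator for 72 hr.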

[2] = Inhibition of Influenza virus Cap-dependent endonuclease; set-up: species or system Influenza A virus
[3] = Clearance in iv dosed rat by LC/MS/MS analysis; type: ADME, organism-based; conditions: in vivo
Summary of the method: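 Rats received a single intravenous dose, and plasma levels were quantified by LC/MS/MS to derive clearance. Values are the mean of duplicate experiments.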

[4] = Metabolic stability in rat liver microsomes assessed as compound remaining at 2 uM incubated for 30 mins; type: ADME, Microsome; conditions: read-out: Stabilty
Summary of the method: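 Compound at 2 μM was incubated with rat liver microsomes at 37 °C for 30 min. The read-out is % of compound remaining.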

[5] = Fraction unbound in rat serum; type: ADME, cell-free
Summary of the method: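 Free fraction was measured in the presence of rat serum. Values are the mean of duplicate experiments.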

Influenza A virus [6] = assay: Antiviral activity against Influenza A virus (A/WSN/1933(H1N1)) infected in mouse assessed as reduction in viral titer in lung by measuring reduction in virus infectivity in MDCK cells at 5 mg/kg, po administered after 5 days of infection and measured after 24 hrs; type: functional, organism-based
Summary of the method: (§1)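 Mice were inoculated with A/WSN/33 at 100 TCID50/mouse. Oral dosing was twice daily (BID), starting 5 days after infection. Lung virus titer (log TCID50/mL) was determined on MDCK cells 24 h after the first dose.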

Influenza A virus [7] = assay: Antiviral activity against Influenza A virus (A/WSN/1933(H1N1)) infected in mouse assessed as reduction in viral titer in lung by measuring reduction in virus infectivity in MDCK cells at 0.4 to 10 mg/kg, po administered after 5 days of infection and measured after 24 hrs; type: functional, organism-based; conditions: dose mg/kg 0.4-10, time […]; summary of the method: as §1

Structure (SMILES) | EC50 (Influenza A virus [1]) | IC50 [2] | clearance [3] | remaining at 0.5 h, 2 µM [4] | fraction unbound [5] | Activity (Influenza A virus [6]) | Activity (Influenza A virus [7])
CC(C)N1CN(C(c2cccc(C(F)(F)F)c2)c2cccc(C(F)(F)F)c2)n2ccc(=O)c(O)c2C1=O | 386 nM | 456 nM |  |  |  |  | 
CC(CN(C)C)N1CN(C2c3ccccc3CSc3ccccc32)n2ccc(=O)c(O)c2C1=O (centres undefined) | 84.1 nM |  | 98.7 mL/min/kg | 76.4% |  |  | 
C[C@@H](N1CN([C@@H]2c3ccccc3SCc3c(F)cccc32)n2ccc(=O)c(O)c2C1=O)C(F)(F)F | 3.85 nM | 12.5 nM | 8.37 mL/min/kg | 91.8% | 0.00978 |  | 
C[C@@H](N1CN([C@H]2c3ccc(F)cc3CSc3ccccc32)n2ccc(=O)c(O)c2C1=O)C(F)(F)F | 3.54 nM | 12.3 nM | 11.6 mL/min/kg | 95.3% | 0.00383 |  | 
C[C@@H](N1CN([C@H]2c3ccccc3CSc3cc(Cl)ccc32)n2ccc(=O)c(O)c2C1=O)C(F)(F)F | 21.2 nM | 62.1 nM | 12.2 mL/min/kg | 101% | 0.00303 |  | 
C[C@H](N1CN([C@H]2c3ccccc3CSc3ccccc32)n2ccc(=O)c(O)c2C1=O)C(F)(F)F | 18.6 nM |  |  | 79.8% |  |  | 
C[C@@H](N1CN([C@H]2c3ccccc3CSc3ccc(Cl)cc32)n2ccc(=O)c(O)c2C1=O)C(F)(F)F | 70.8 nM | 24.9 nM |  |  |  |  | 
Cc1ccc(C(c2ccc(C)cc2)N2CN(C(C)C)C(=O)c3c(O)c(=O)ccn32)cc1 | 440 nM | 394 nM |  |  |  |  | 
CC(C)N1CN(C(c2ccccc2)c2ccccc2Cl)n2ccc(=O)c(O)c2C1=O (centres undefined) | 77.8 nM | 210 nM |  |  |  |  | 
C[C@@H](N1CN([C@H]2c3ccccc3CSc3cccc(Cl)c32)n2ccc(=O)c(O)c2C1=O)C(F)(F)F | 18.8 nM | 76.2 nM | 10.2 mL/min/kg | 85.4% | 0.00589 |  | 
C[C@@H](N1CN([C@H]2c3cc(Cl)ccc3CSc3ccccc32)n2ccc(=O)c(O)c2C1=O)C(F)(F)F | 4.21 nM |  | 12.4 mL/min/kg | 94.1% | 0.00514 |  | 
C[C@H](N1CN([C@@H]2c3ccccc3CSc3ccccc32)n2ccc(=O)c(O)c2C1=O)C(F)(F)F | 21.7 nM |  |  |  |  |  | 
C[C@@H](N1CN([C@@H]2c3ccccc3CSc3ccccc32)n2ccc(=O)c(O)c2C1=O)C(F)(F)F | 131 nM |  |  |  |  |  | 
C[C@@H](N1CN([C@H]2c3ccccc3CSc3ccccc32)n2ccc(=O)c(O)c2C1=O)C(F)(F)F | 4.69 nM |  | 15.8 mL/min/kg | 98.1% | 0.0103 |  | 
CC(C)N1CN(C(c2ccccc2)c2ccc(Cl)cc2)n2ccc(=O)c(O)c2C1=O (centres undefined) | 94 nM | 291 nM |  |  |  |  | 
CC(C)N1CN(C(c2ccccc2Cl)c2ccccc2Cl)n2ccc(=O)c(O)c2C1=O | 48.2 nM | 37 nM |  |  |  |  | 
O=C1c2c(O)c(=O)ccn2N(C2c3ccccc3CSc3ccccc32)CN1C1CC1 (centres undefined) | 13.7 nM | 35 nM | 46 mL/min/kg | 73.7% | 0.0783 |  | 
C[C@@H](N1CN([C@H]2c3ccccc3SCc3cccc(Cl)c32)n2ccc(=O)c(O)c2C1=O)C(F)(F)F | 3.52 nM | 9.95 nM | 19.6 mL/min/kg | 93.3% | 0.0179 |  | 
COc1cccc(C(c2cccc(OC)c2)N2CN(C(C)C)C(=O)c3c(O)c(=O)ccn32)c1 | 589 nM | 1310 nM |  |  |  |  | 
C[C@@H](N1CN([C@H]2c3ccccc3CSc3c(Cl)cccc32)n2ccc(=O)c(O)c2C1=O)C(F)(F)F | 13.5 nM | 23.2 nM | 6.78 mL/min/kg | 92.3% | 0.00329 |  | 
COCC(C)N1CN(C2c3ccccc3CSc3ccccc32)n2ccc(=O)c(O)c2C1=O (centres undefined) | 20.7 nM | 57.9 nM | 49.1 mL/min/kg | 58.6% | 0.106 |  | 

Structure (SMILES) | EC50 (Influenza A virus [1]) | IC50 [2] | clearance [3] | remaining at 0.5 h, 2 µM [4] | fraction unbound [5] | Activity (Influenza A virus [6]) | Activity (Influenza A virus [7])
C[C@@H](N1CN([C@H]2c3ccccc3CSc3ccc(F)cc32)n2ccc(=O)c(O)c2C1=O)C(F)(F)F | 8.16 nM |  | 15.4 mL/min/kg | 103% | 0.00975 |  | 
C[C@@H](N1CN([C@H]2c3cc(F)ccc3CSc3ccccc32)n2ccc(=O)c(O)c2C1=O)C(F)(F)F | 4.68 nM | 44.3 nM | 21.3 mL/min/kg | 98.9% | 0.0129 |  | 
C[C@@H](N1CN([C@H]2c3ccc(Cl)cc3CSc3ccccc32)n2ccc(=O)c(O)c2C1=O)C(F)(F)F | 10.5 nM | 6.99 nM | 5.7 mL/min/kg | 96.1% | 0.00117 |  | 
Cc1cccc(C(c2ccccc2)N2CN(C(C)C)C(=O)c3c(O)c(=O)ccn32)c1 (centres undefined) | 219 nM | 276 nM |  |  |  |  | 
[2H]C([2H])([2H])C([2H])(N1CN(C2c3ccccc3CSc3ccccc32)n2ccc(=O)c(O)c2C1=O)C([2H])([2H])[2H] (centres undefined) | 11.7 nM | 43.4 nM | 39.1 mL/min/kg | 74.4% | 0.0601 |  | 
C[C@@H](N1CN([C@H]2c3ccccc3CSc3cc(F)ccc32)n2ccc(=O)c(O)c2C1=O)C(F)(F)F | 14.3 nM |  | 13.4 mL/min/kg | 93.9% | 0.00807 |  | 
CCOC(=O)C1=C[C@@H](OC(CC)CC)[C@H](NC(C)=O)[C@@H](N)C1 |  |  |  |  |  | Active | 
O=C1c2c(O)c(=O)ccn2N(C2c3ccccc3CSc3ccccc32)CN1C(CF)CF (centres undefined) | 27.5 nM | 113 nM | 33.5 mL/min/kg | 84.9% |  |  | 
CC(C)N1CN(C2c3ccccc3CSc3ccccc32)n2ccc(=O)c(O)c2C1=O (racemic) | 16.9 nM |  | 32.7 mL/min/kg | 72.6% | 0.0768 |  | 
CC(C)N1CN(C(c2cccc(Cl)c2)c2cccc(Cl)c2)n2ccc(=O)c(O)c2C1=O | 65.8 nM | 230 nM |  |  |  |  | 
CC(C)N1CN(C2c3ccccc3COc3ccccc32)n2ccc(=O)c(O)c2C1=O (centres undefined) | 71 nM |  |  |  |  |  | 
C[C@@H](N1CN([C@@H]2c3ccccc3SCc3cccc(F)c32)n2ccc(=O)c(O)c2C1=O)C(F)(F)F | 3.75 nM | 31.8 nM | 18 mL/min/kg | 102% | 0.012 |  | 
C[C@@H](N1CN([C@@H]2c3ccccc3SCc3c2ccc(F)c3F)n2ccc(=O)c(O)c2C1=O)C(F)(F)F | 4.28 nM | 5.57 nM | 11 mL/min/kg | 81.1% | 0.00411 |  | Active
Cc1ccccc1C(c1ccccc1)N1CN(C(C)C)C(=O)c2c(O)c(=O)ccn21 (centres undefined) | 73.4 nM | 142 nM |  |  |  |  | 
CC(C)N1CN(C2c3ccccc3CCc3ccccc32)n2ccc(=O)c(O)c2C1=O | 20.1 nM | 60.1 nM |  |  |  |  | 
CC(C)N1CN(C(c2ccccc2)c2ccccc2)n2ccc(=O)c(O)c2C1=O | 81.6 nM | 286 nM |  |  |  |  | 
CC(C)N1CN(C(c2ccccc2)c2cccc(Cl)c2)n2ccc(=O)c(O)c2C1=O (centres undefined) | 75.9 nM | 101 nM |  |  |  |  | 
C[C@@H](N1CN([C@H]2c3ccccc3CSc3cccc(F)c32)n2ccc(=O)c(O)c2C1=O)C(F)(F)F | 15.1 nM | 37.1 nM | 9.09 mL/min/kg | 97.4% | 0.0119 |  | 
C[C@@H](N1CN([C@H]2c3ccccc3CSc3c(F)cccc32)n2ccc(=O)c(O)c2C1=O)C(F)(F)F | 3.41 nM |  | 10.3 mL/min/kg | 95.6% | 0.00574 |  | 
C[C@@H](N1CN([C@@H]2c3ccccc3SCc3c(Cl)cccc32)n2ccc(=O)c(O)c2C1=O)C(F)(F)F | 3.04 nM | 30 nM | 7.36 mL/min/kg | 102% | 0.00293 |  | 
